Rows were chosen to be rich in hits. Some 2.9% of all compounds tested hit in one or more screens of this group.
ZTA DNA inh – counter-screen for EBNA-1 inhibitors: inhibitors of Epstein-Barr virus ZTA; ZTA-DNA binding, fluorescence polarization; inhibition, % at 11 µM; actives 0.15% (n = 320,000); in the data active = inhibition above about 33%
EBNA-1 inh – blocks EBNA-1 binding to DNA; actives 0.34% (n = 300,000); EBNA-1 DNA binding, fluorescence polarization; AID 1950; inhibition, % at 14.8 µM; in the data active = inhibition above about 28%
Apaf1 inhib – inhibitors of human Apaf-1 apoptosome; O14727; AID 489030; actives 0.71% (n = 330,000); reconstituted apoptosome caspase-3 activity, DEVD-Rh110 fluorescence; inhibition, % at 20 µM; active = inhibition of at least 40% at 20 µM;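 note: plate controls were DMSO wells for no effect and DEVD-CHO caspase inhibitor wells for full effect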
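Material: reconstituted apoptosome with Apaf-1, cytochrome c, caspase-9, procaspase-3, dATP; medium: pH 7.5 Hepes buffer with CHAPS, BSA, DTT; also added: cytochrome c and DEVD-Rh110 substrate; timing: 30 min plus 50 min, RT; signal: Rh110 fluorescence intensity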
M18AAP inhibitor – blocks P. falciparum M18 aspartyl aminopeptidase | actives 1.2% (n = 290,000) | inhibition, % at 7.35 µM | AID 1822 | recombinant PfM18AAP, H-Glu-NHMec fluorogenic cleavage;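 active = inhibition above the campaign mean inhibition over all tested compounds plus 3 SD, cut at about 28% in these data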;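 note: 0% = plate median of test compound wells and 100% = 2 mM ZnCl2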
PfG6PD inh – PfG6PD (Plasmodium falciparum) enzyme inhibition | PfGluPho enzyme, NADPH resazurin-diaphorase fluorescence | inhibition, % at 20 µM | actives 0.78% (n = 350,000) | AID 504690;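 active = inhibition reaching at least a set limit at 20 µM in the primary screen, cut at about 59% in these data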;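 note: 0% = DMSO wells with substrate and 100% = DMSO wells lacking glucose-6-phosphate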
UBC13 inh – inhibitors of human UBC13 polyubiquitin chain formation; P61088; TR-FRET; inhibition, % at 20 µM; actives 0.47% (n = 330,000); in the data active = inhibition above about 45%, passing the limit was not always enough; inconclusive = no clear call, values can overlap the other calls
Target sequence (P61088 whole entry, looked up): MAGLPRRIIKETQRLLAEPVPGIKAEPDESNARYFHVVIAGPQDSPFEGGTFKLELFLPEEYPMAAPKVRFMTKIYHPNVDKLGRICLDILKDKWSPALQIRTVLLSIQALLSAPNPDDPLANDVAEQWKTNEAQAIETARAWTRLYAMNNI
Casp3 counter – caspase-3 inhibition (UBC13 counter-screen). shares compounds with UBC13 inh. Recombinant caspase-3, Caspase-Glo 3/7 luminescence, 60 min. inhibition, % at 20 µM. actives 4% (n = 1,400). AID 488856;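 active = mean inhibition across replicates above about 26%, limit read from the data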;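 note: plate controls were DMSO with caspase-3 for no effect and DMSO wells lacking enzyme for full effect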
Target sequence (P42574 whole entry, looked up): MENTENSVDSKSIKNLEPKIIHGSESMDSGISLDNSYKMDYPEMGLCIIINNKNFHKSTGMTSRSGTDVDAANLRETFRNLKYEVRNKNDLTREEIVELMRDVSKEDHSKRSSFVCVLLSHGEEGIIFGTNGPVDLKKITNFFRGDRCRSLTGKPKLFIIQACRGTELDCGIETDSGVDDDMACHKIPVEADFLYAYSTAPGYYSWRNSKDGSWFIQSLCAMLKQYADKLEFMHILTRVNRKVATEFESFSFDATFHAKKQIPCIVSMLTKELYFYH
UBC13 conf – human UBC13 polyubiquitin inhibition, confirmed. shares compounds with UBC13 inh. UBC13 polyubiquitination, TR-FRET, biochemical. inhibition, % at 10 µM. actives 68% (n = 1,400). AID 488859; in the data active = inhibition above about 45%; inconclusive = no clear call, values can overlap the other calls
Numbers without * were called inactive; ? = inconclusive; / = no result shown.

SMILES	ZTA DNA inh	EBNA-1 inh	Apaf1 inhib	M18AAP inhibitor	PfG6PD inh	UBC13 inh	Casp3 counter	UBC13 conf
COc1ccc(-c2oc3ncnc(N)c3c2-c2ccccc2)cc1	-13	-5	0	0	20	81*	-2	81*
CN1CCN(C2CCN(Cc3ccc(O)c4ncccc34)CC2)CC1	17	/	-5	/	5	60*	-1	70*
CC(C)(C)CN1CCNC[C@H]1Cc1cccc2ccccc12	-22	-17	11	/	6	47*	-4	31
Cc1ccc2sc(N(CCCN(C)C)C(=O)c3ccc(S(=O)(=O)N(C)Cc4ccccc4)cc3)nc2c1C	-1	-13	32	/	4	39	/	/
c1ccc(C[C@H]2CNCCN2CCCCC2CCCCC2)cc1	-7	-5	49*	/	-4	61*	3	68*
NC(CO)C(=O)NNCc1ccc(O)c(O)c1O (stereo unspecified)	-10	1	51*	29*	55	48*	2	30
CCOC(=O)c1cc(-c2ccccc2)nc2ccc(C)cc12	1	-1	32	-1	16	54*	-1	38
COc1ccc(CN(C(=O)c2snc(C(N)=O)c2N)C(C(=O)NC2CCCC2)c2ccc(OC)cc2)cc1 (stereo unspecified)	-5	-4	14	2	5	12	/	/
Cc1cccc(CN(C)C[C@@H]2OCc3cnnn3CCCC(=O)N([C@H](C)CO)C[C@H]2C)c1	/	/	/	/	-17	/	/	/
N#Cc1ccsc1NC(=O)C1CCN(C(=O)c2ccc(F)cc2)CC1	-10	/	-16	/	16	59*	3	41
O=C(NCCOc1ccc(F)cc1)C1CCC(=O)N(Cc2ccc(Cl)cc2)C1 (stereo unspecified)	/	/	/	/	-5	/	/	/
Cn1nc(N)c2c(-c3ccccc3)c(C#N)c(N)nc21	-4	2	-5	-8	-16	59*	1	59*
CC1(C)Cc2c(sc(NC(=O)C(=O)N3CCCC3)c2C(N)=O)CO1	14	11	4	25	7	86*	4	105*
COc1ccc2sc(N(CCCN(C)C)C(=O)c3ccc(S(=O)(=O)N(C)Cc4ccccc4)cc3)nc2c1	-2	5	34	/	13	48*	-2	93*
Cn1c(=O)c2c(ncn2Cc2ccc(Cl)cc2)n(C)c1=O	-9	2	3	8	9	57*	-6	53*
Nc1nc(N)nc(-c2cc(C(F)(F)F)ccc2Cl)n1	7	-7	5	/	0	51*	0	-1
CN(C(=O)CSc1nc2ccc([N+](=O)[O-])cc2s1)C1CCS(=O)(=O)C1 (stereo unspecified)	-21	0	-3	-1	41	-15	/	/
Cc1ccc(Nc2nc(NCc3ccco3)c3ccccc3n2)cc1	-1	-4	35	-4	24	51*	8	93*
NS(=O)(=O)c1ccc(NC(=O)N2c3ccccc3Sc3ccccc32)cc1	-4	2	-4	-15	7	46*	1	-2
CC(C)OC(=O)c1c(NC(=O)C2CC=CCC2C(=O)O)sc2c1CCCCC2 (stereo unspecified)	14	21	5	10	-48	-12	/	/
CC(c1ccon1)N(C)C(=O)CCc1nnc(C2(c3ccc(Cl)cc3)CCC2)o1 (stereo unspecified)	17	8	-1	10	-8	7	/	/
O=C(c1ccc2c(c1)OCO2)N1CCN(S(=O)(=O)c2ccc(Br)cc2Cl)CC1	-1	/	9	/	0	-1	/	/
CCOc1ccc(NC(=O)CN(C)C(=O)c2ccc3[nH]c4c(c3c2)CC(C)CC4)cc1OCC (stereo unspecified)	-2	-1	18	/	7	6	/	/
CCCCOc1ccc(N=Cc2ccc[nH]2)cc1	3	7	-3	-5	0	-4	/	/
C[C@@H]1CCCCO[C@H](CN(C)C(=O)Cc2ccccc2)[C@H](C)CN([C@@H](C)CO)C(=O)c2cc(NC(=O)Nc3ccc(F)cc3)ccc2O1	/	/	/	/	7	/	/	/
SMILES	ZTA DNA inh	EBNA-1 inh	Apaf1 inhib	M18AAP inhibitor	PfG6PD inh	UBC13 inh	Casp3 counter	UBC13 conf
N#Cc1c(N)n(CCNC(=O)c2ccccc2)c2nc3ccccc3nc12	11	-2	-15	2	12	-10	/	/
CCCCN(C(=O)c1ccco1)c1nnc(-c2cc(OC)c(OC)c(OC)c2)s1	-6	-4	3	0	-1	50*	2	38
CCN1CCN(CCCNC(=O)c2ccc(/C=C3/Sc4ccccc4N(Cc4ccccc4F)C3=O)cc2)CC1	15	1	33	2	-12	46*	0	54*
COc1cc(-c2nc3ccc(N4CCN(C)CC4)cc3[nH]2)cc(OC)c1OC	-1	1	10	6	9	45*	-1	37
OCC(O)C1OC(c2ccccc2)OC(CO)C1O (stereo unspecified)	/	/	/	/	-9	/	/	/
COc1ccc(CNC(=S)Nc2cccc(OC)c2)cc1	-8	1	11	-5	-3	-6	/	/
N#Cc1c(-c2ccccc2Cl)cc(-c2ccccc2)nc1Br	-10	-8	13	-8	4	35	/	/
CCOC(=O)C1=C(c2ccccc2)O/C(=C(\C(=O)OC)C(F)(F)F)S1	13	8	0	7	10	51*	1	44
Cc1ccc(NC2=CC(=O)CC(c3ccccc3)C2)cc1 (stereo unspecified)	-1	7	-9	-3	-18	45*	-2	0
CN1CCN(CC/C=C2/c3ccccc3Sc3ccc(S(=O)(=O)N(C)C)cc32)CC1	-3	-15	39	2	2	55*	1	26
O=C(NCCN1CCN(c2ccccc2)CC1)Nc1cccc(Cl)c1	-6	4	9	-15	8	-4	/	/
CC(C)C[C@@H](CN1CCC[C@@H]1CN1C(=O)C(=O)NC[C@@H]1Cc1ccccc1)N1C[C@H](Cc2ccc(O)cc2)N(CCc2ccccc2)C(=O)C1=O	/	/	/	/	-3	/	/	/
O=C(COC(=O)CC1CCS(=O)(=O)C1)Nc1ccc(F)cc1 (stereo unspecified)	/	/	-10	/	-14	12	/	/
O=C(c1ccc(S(=O)(=O)N2CCCC2)cc1)N1CCC(CN2C(=O)c3cccc4cccc(c34)C2=O)CC1	-7	4	9	-6	3	91*	0	95*
C#CCOCCOCCOCCNc1nc(N2CCN(C(=O)[C@H](Cc3ccc(O)cc3)n3cc([C@@H](N)CC(C)C)nn3)CC2)nc(N2CCN(C(=O)[C@H](Cc3cc4ccccc4[nH]3)n3cc([C@@H](N)CC(C)C)nn3)CC2)n1	-9	0	27	7	49	80*	-4	62*
N[C@@H](CO)c1cn([C@@H](Cc2cc3ccccc3[nH]2)C(=O)N2CCNCC2)nn1	10	6	37	/	13	101*	-2	107*

Screening results deposited in PubChem BioAssay by several laboratories.
